Test results reported in ChEMBL document CHEMBL1136044, “Antitrypanosomal activities and cytotoxicity of 5-nitro-2-furancarbohydrazides” (Bioorg Med Chem Lett, 2002).

Tests used:
Leishmania infantum = assay: Evaluated in vitro for antitrypanosomal activity against Leishmania infantum; format: functional; settings: read-out: ED50 (the source's name)
How it was run: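 Primary mouse peritoneal macrophages, 30,000 per well on culture slides. After 24 h, L. infantum amastigotes from the spleen of an infected donor animal were added at a 10/1 infection ratio with two-fold drug dilutions. Incubation was 7 days at 37 °C in 5% CO2. Wright-stained slides were scored microscopically for % reduction of parasite load or infected macrophages, and ED50 was extrapolated.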

[1] = Tested for cytotoxicity towards mouse peritoneal macrophages (MPM); format: functional
How it was run: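 Peritoneal macrophages were harvested 48 h after potato-starch stimulation and seeded at 30,000 per well. After 24 h they were washed and given two-fold drug dilutions (32 down to 1.6) in RPMI + 5% FCS, with final DMSO below 0.5%. Cultures ran 7 days at 37 °C in 5% CO2 alongside untreated controls.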

MRC5 = assay: Tested for cytotoxicity towards human MRC-5 cells; format: functional
How it was run: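 MRC-5 cells were seeded at 5000 per well and washed after 24 h. Two-fold drug dilutions (32 down to 1.6) were added in RPMI + 5% FCS, with final DMSO below 0.5%. After 7 days at 37 °C in 5% CO2, MTT absorbance at 540 nm was read as % reduction versus untreated controls to give CC50.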

Trypanosoma brucei = assay: Evaluated in vitro for antitrypanosomal activity against Trypanosoma brucei; format: functional; settings: read-out: ED50 (the source's name)
How it was run: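 T. brucei bloodstream forms were grown in HMI-9 medium. 10,000 haemoflagellates per well were exposed to different drug concentrations for 4 days; ED50 was reported.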

Trypanosoma cruzi = assay: Evaluated in vitro for antitrypanosomal activity against Trypanosoma cruzi; format: functional; settings: read-out: ED50 (the source's name)
How it was run: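 Mouse peritoneal macrophages were seeded at 30,000 per well. After 24 h, about 100,000 T. cruzi trypomastigotes were added per well with 2-fold drug dilutions, then held 4 days at 37 °C in 5% CO2. After methanol fixation and Giemsa staining, % reduction of total parasite load (free trypomastigotes plus intracellular amastigotes) versus untreated cultures was scored microscopically; ED50 was extrapolated.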

Trypanothione reductase = Trypanothione reductase (Trypanosoma cruzi, UniProt P28593); assay: Compound was tested for inhibition of trypanothione reductase from Trypanosoma cruzi
Chain of Trypanothione reductase (P28593 whole entry): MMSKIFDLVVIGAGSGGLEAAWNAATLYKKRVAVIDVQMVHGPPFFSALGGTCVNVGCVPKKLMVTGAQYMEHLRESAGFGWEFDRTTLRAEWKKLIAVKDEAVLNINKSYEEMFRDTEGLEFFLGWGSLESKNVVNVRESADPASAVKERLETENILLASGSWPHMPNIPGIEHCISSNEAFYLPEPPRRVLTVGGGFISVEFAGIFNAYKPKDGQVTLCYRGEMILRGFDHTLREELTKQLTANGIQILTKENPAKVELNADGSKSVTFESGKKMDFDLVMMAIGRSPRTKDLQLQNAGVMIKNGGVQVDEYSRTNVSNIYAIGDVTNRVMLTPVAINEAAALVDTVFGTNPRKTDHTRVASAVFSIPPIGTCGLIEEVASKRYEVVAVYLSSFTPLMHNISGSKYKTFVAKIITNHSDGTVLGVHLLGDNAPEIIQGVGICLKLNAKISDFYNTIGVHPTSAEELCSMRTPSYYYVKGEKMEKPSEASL
How it was run: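 T. cruzi trypanothione reductase assay, with trypanothione disulfide as substrate and 0.02 U TR per assay; IC50 determined over increasing compound concentrations.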

SMILES	EC50 (Trypanosoma brucei) [µM]	EC50 (Trypanosoma cruzi) [µM]	IC50 (Trypanothione reductase) [µM]	EC50 (Leishmania infantum) [µM]	CC50 [1] [µM]	CC50 (MRC5) [µM]
O=C(Cn1ccnc1[N+](=O)[O-])NCc1ccccc1 [BENZNIDAZOLE]	–	3.13	–	–	–	> 50
Nc1nc(N)nc(Nc2ccc([As]3SCC(CO)S3)cc2)n1 (centres undefined) [MELARSOPROL]	0.2	–	–	–	–	–
O=C(NNC(=O)c1ccc([N+](=O)[O-])o1)c1ccc2ccccc2c1	0.13	4	–	8	32	2
O=C(NNC(=O)c1cccc2ccccc12)c1ccc([N+](=O)[O-])o1	0.4	3	–	8	32	1
O=C(NNC(=O)c1ccc([N+](=O)[O-])o1)c1ccccc1	32	16	–	> 32	32	17
CC(C)(C)OC(=O)N[C@@H](C(=O)NNC(=O)c1ccc([N+](=O)[O-])o1)c1ccccc1	0.25	4	–	8	32	6
Nc1ccc2cc(C(=O)NNC(=O)c3ccc([N+](=O)[O-])o3)ccc2c1	0.64	4	–	8	32	0.77
O=C(O)c1ccc([N+](=O)[O-])o1 [5-NITRO-2-FUROIC ACID]	5	> 32	–	> 32	32	> 32
O=C(NNC(=O)c1ccc([N+](=O)[O-])o1)c1ccc([N+](=O)[O-])o1	3	3	> 50	8	32	4
O=C(NNS(=O)(=O)c1ccc2ccccc2c1)c1ccc([N+](=O)[O-])o1	28	> 32	–	> 32	32	18
O=C(NNS(=O)(=O)c1ccccc1)c1ccc([N+](=O)[O-])o1	2	16	–	> 32	32	4
COC(=O)c1ccc([N+](=O)[O-])o1	> 32	> 32	–	> 32	32	> 32

The remaining molecules from weak to strong by EC50 (Trypanosoma cruzi), led by results:

EC50 (Trypanosoma brucei) [µM]	EC50 (Trypanosoma cruzi) [µM]	IC50 (Trypanothione reductase) [µM]	SMILES	EC50 (Leishmania infantum) [µM]	CC50 [1] [µM]	CC50 (MRC5) [µM]
2	2	–	N[C@@H](C(=O)NNC(=O)c1ccc([N+](=O)[O-])o1)c1ccccc1	> 32	32	14
0.5	1	–	CC(C)(C)OC(=O)Nc1ccc2cc(C(=O)NNC(=O)c3ccc([N+](=O)[O-])o3)ccc2c1	8	32	2
0.3	1	–	O=C(Cc1ccccc1)NNC(=O)c1ccc([N+](=O)[O-])o1	8	32	2
2	1	> 50	CC(C)(C)OC(=O)NNC(=O)c1ccc([N+](=O)[O-])o1	> 32	32	12
1	0.8	–	O=C(NNS(=O)(=O)c1cccc2ccccc12)c1ccc([N+](=O)[O-])o1	8	32	0.75
5	0.5	> 50	NNC(=O)c1ccc([N+](=O)[O-])o1	> 32	32	9
–	0.4	–	CC1CS(=O)(=O)CCN1/N=C/c1ccc([N+](=O)[O-])o1 (centres undefined) [NIFURTIMOX]	–	–	> 50
0.59	0.4	> 25	O=C(Cc1ccc2ccccc2c1)NNC(=O)c1ccc([N+](=O)[O-])o1	8	32	4
